Drawing on ChEMBL document CHEMBL1140216, “Triazine compounds as antagonists at Bv8-prokineticin receptors” (J Med Chem, 2008), this text covers Activity, Ki and Ratio Ki for 4 molecules.

Assay [1] addresses T1, Prokineticin receptor 1 (Homo sapiens, UniProt Q8TCW9). The assay is described as follows: Antagonist activity at PKR1 expressed in CHO cell membrane assessed as reduction of Bv8-induced increase in intracellular calcium level at 100 uM. Type of assay: functional, cell-based. Further details: scale not given: the % may be the effect or the level left. A digest of the protocol:
(§1)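 Intact CHO cells transfected with PKR1 or PKR2. Compound preincubated 4 min, then challenged with 1 nM Bv8, and fluorescence followed for 2 min. Intracellular Ca2+ was read as the 340/380 nm […] ratio, and the result was scored as the percentage of cells responding to Bv8.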
On the technique in general: A change in cytosolic calcium serves as a functional read-out for many receptors and channels.

The target in assay [2] is T2, Prokineticin receptor 2 (Homo sapiens, UniProt Q8NFJ6). The assay is described as follows: Antagonist activity at PKR2 expressed in CHO cell membrane assessed as reduction of Bv8-induced increase in intracellular calcium level at 1 mM. Type of assay: functional, cell-based. Set-up: scale not given: the % may be the effect or the level left. A digest of the protocol:
as §1

Assay [3] concerns the target T1, Prokineticin receptor 1. The experiment in a line: Antagonist activity at PKR1 expressed in CHO cell membrane assessed as reduction of Bv8-induced increase in intracellular calcium level at 1 mM. Type of assay: functional, cell-based. Set-up: scale not given: the % may be the effect or the level left. The essentials: as §1
The target of assay [4] is T2, Prokineticin receptor 2. The experiment in a line: Antagonist activity at PKR2 expressed in CHO cell membrane assessed as reduction of Bv8-induced increase in intracellular calcium level at 10 uM. It counts as functional, cell-based. Further details: scale not given: the % may be the effect or the level left. The essentials:
as §1

Assay [5] addresses T1, Prokineticin receptor 1. The experiment in a line: Displacement of [I125]MIT from PKR1 expressed in CHO cell membrane. It counts as cell membranes.
Assay [6] addresses T2, Prokineticin receptor 2. The assay is described as follows: Displacement of [I125]MIT from PKR2 expressed in CHO cell membrane. It counts as cell membranes.
Assay [7] has as its target T1, Prokineticin receptor 1. The assay is described as follows: Antagonist activity at PKR1 expressed in CHO cell membrane assessed as reduction of Bv8-induced increase in intracellular calcium level at 10 uM. Type of assay: functional, cell-based. Further details: scale not given: the % may be the effect or the level left. A digest of the protocol: as §1
For assay [8], the target named is T1, Prokineticin receptor 1. The experiment in a line: Antagonist activity at PKR1 expressed in CHO cell membrane assessed as reduction of Bv8-induced increase in intracellular calcium level at 300 nM. It counts as functional, cell-based. Further details: scale not given: the % may be the effect or the level left. The essentials:
as §1

Assay [9] has as its target T2, Prokineticin receptor 2. The experiment in a line: Antagonist activity at PKR2 expressed in CHO cell membrane assessed as reduction of Bv8-induced increase in intracellular calcium level at 300 nM. Type of assay: functional, cell-based. Further details: scale not given: the % may be the effect or the level left. The essentials:
as §1

In assay [10] the target is T2, Prokineticin receptor 2. The assay is described as follows: Antagonist activity at PKR2 expressed in CHO cell membrane assessed as reduction of Bv8-induced increase in intracellular calcium level at 100 nM. It counts as functional, cell-based. Further details: scale not given: the % may be the effect or the level left. The essentials: as §1
Assay [11] concerns the target T1, Prokineticin receptor 1. The experiment in a line: Antagonist activity at PKR1 expressed in CHO cell membrane assessed as reduction of Bv8-induced increase in intracellular calcium level at 100 nM. Set-up: scale not given: the % may be the effect or the level left. It counts as functional, cell-based. The essentials:
as §1

Assay [12] in a line: Selectivity for ratio of Ki for PKR2 to Ki for PKR1.

T2 sequence (Q8NFJ6 whole entry): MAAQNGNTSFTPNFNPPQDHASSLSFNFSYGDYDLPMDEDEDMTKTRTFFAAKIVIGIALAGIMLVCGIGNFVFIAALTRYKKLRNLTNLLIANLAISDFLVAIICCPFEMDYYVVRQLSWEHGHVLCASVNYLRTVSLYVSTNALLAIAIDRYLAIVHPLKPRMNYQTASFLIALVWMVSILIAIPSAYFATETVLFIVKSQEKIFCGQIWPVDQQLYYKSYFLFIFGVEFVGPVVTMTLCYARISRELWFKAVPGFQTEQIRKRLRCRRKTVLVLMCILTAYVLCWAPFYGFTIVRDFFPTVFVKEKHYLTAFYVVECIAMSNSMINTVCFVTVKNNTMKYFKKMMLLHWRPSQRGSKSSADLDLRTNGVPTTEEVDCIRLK
T1 sequence (Q8TCW9 whole entry): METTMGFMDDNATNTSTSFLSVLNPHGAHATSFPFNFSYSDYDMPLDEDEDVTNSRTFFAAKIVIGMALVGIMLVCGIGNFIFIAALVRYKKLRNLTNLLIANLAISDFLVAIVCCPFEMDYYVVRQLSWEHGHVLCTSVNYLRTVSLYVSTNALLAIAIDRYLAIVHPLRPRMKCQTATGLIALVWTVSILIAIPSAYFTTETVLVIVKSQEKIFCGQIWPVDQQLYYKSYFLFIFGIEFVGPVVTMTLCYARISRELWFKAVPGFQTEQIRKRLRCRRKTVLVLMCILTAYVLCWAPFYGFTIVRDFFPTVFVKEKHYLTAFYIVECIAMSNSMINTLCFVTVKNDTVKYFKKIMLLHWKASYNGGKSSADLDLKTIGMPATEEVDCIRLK

For the molecule `CCc1ccc(Cn2c(=O)nc(NCCNC3=NCCN3)n(Cc3ccc(OC)cc3)c2=O)cc1`, the Activity at Prokineticin receptor 1 [1] was 91%.
Turning to `CCc1ccc(Cn2c(=O)nc(NCCN)n(Cc3ccc(OC)cc3)c2=O)cc1`, the Activity on Prokineticin receptor 2 [2] turned out to be 2%; at Prokineticin receptor 1 [3], 0.3%; on Prokineticin receptor 2 [4], 89%; at Prokineticin receptor 1 [7], 90%. In addition, the figures for the inhibition constant (Ki) at Prokineticin receptor 1 [5] and on Prokineticin receptor 2 [6] were 0.44 µM and 23.4 µM, respectively.
Consider `CCc1ccc(Cn2c(=O)nc(NCCNC(=N)N)n(Cc3ccc(OC)cc3)c2=O)cc1`, for which the Activity on Prokineticin receptor 1 [8] came to 4%; at Prokineticin receptor 2 [9], 6%; on Prokineticin receptor 2 [10], 48%; on Prokineticin receptor 1 [11] it was 52%. Further, the figures for the Ki at Prokineticin receptor 1 [5] and on Prokineticin receptor 2 [6] were 0.022 µM and 1.61 µM, respectively. The Ratio Ki in assay [12] was 70.
`CCc1ccc(Cn2c(=O)nc(NCCN=C3NCCN3)n(Cc3ccc(OC)cc3)c2=O)cc1`: the Ki was determined as 4.72 µM at Prokineticin receptor 1 [5] and 71.2 µM at Prokineticin receptor 2 [6].

For orientation: Ki means a dissociation constant, usually derived from enzyme kinetics or from competition with a known ligand.
